# Experiments:
# P2Y12 receptor [1] = target: T1, P2Y12 receptor (Homo sapiens, UniProt Q9H244); assay: [3H]PSB-0413 radioligand competition binding, Sf9 insect cell membranes; conditions: for rank order of potency at labelled binding sites: unpublished data of the authors
# washed platelets [2] = type: cell-based, human; conditions: intermediates 30 μM vs 2-MeSADP 0.04 μM
# human platelets [3] = assay: LTA with PRP: LPA-stimulated platelet aggregation; type: cell-based; conditions: 30 μM test compound pre-incubated, LPA 10 μM
# In short: (§1)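 Turbidimetric light transmission aggregometry was run on human PRP normalised to 300,000 cells/μl. Platelets were pre-treated for 5 min with 30 μM test compound, then given 10 μM LPA. Shape change was taken from the traces (n=10). Aggregation was reported as mean platelet aggregation in % (n=8).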
# P2Y12 receptor [4] = target: T1, P2Y12 receptor; assay: [35S]GTPγS binding in isolated platelet membranes; type: biochemical
# human platelets [5] = assay: LTA with PRP: TRAP-mediated platelet aggregation; type: cell-based; conditions: 30 μM FPP, TRAP 15 μM
# human platelets [6] = assay: LTA with PRP: LPA-stimulated platelet shape change; type: cell-based
# In short: as §1
# human platelets [7] = assay: LTA: 2-MeSADP-stimulated platelet aggregation; type: cell-based; conditions: for effect on 2-MeSADP-stimulated platelet aggregation: 30 μM test compound, 30 nM 2-MeS-ADP, PRP
# In short: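 In human PRP (300,000 cells/μl), aggregation was stimulated with 2-MeSADP (30 nM) with or without 30 μM test compound. Full 2-MeSADP concentration-response curves were run alone or after pre-incubation with 15 or 30 μM test compound. Values were normalised to 2-MeSADP alone and EC50 was derived from the curves; n=6.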
# washed platelets [8] = assay: Calcium flux assay on platelets; type: cell-based, human; conditions: 30 μM FPP
# human platelets [9] = assay: LTA with PRP: epinephrine-mediated platelet aggregation; type: cell-based; conditions: 30 μM FPP, epinephrine 1 μM
# In short: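 For light transmission aggregometry, human platelets were normalised to 300,000 cells/μl and exposed to 30 μM test compound before agonist. Epinephrine was added at 1 μM (n=15); the TRAP arm had n=7. Representative traces accompanied the bar data.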
# T1 sequence (Q9H244 whole entry): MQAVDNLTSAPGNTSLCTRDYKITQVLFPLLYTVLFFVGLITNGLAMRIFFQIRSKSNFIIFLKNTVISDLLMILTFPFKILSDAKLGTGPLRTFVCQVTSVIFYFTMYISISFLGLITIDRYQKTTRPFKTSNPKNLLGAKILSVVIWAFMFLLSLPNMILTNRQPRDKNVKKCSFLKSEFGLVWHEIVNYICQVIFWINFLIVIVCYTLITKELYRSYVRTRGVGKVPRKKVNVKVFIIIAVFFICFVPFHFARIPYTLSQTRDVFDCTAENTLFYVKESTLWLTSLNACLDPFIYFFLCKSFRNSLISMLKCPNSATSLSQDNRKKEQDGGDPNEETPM
structure (smiles),measurement,setting,value
"Nc1ncnc2c1ncn2[C@@H]1O[C@H](COP(=O)(O)OP(=O)(O)O)[C@@H](O)[C@H]1O [ADP, adenosine diphosphate]",extent of inhibition of [3H]PSB-0413 binding,P2Y12 receptor [1],complete inhibition
same,rank order of potency at labelled binding sites,P2Y12 receptor [1],"PSB-0739 ([21], [22]). >2-methylthio-ADP > ADP"
"CC(C)=CCOP(=O)(O)OP(=O)(O)O.N.N.N [DMAPP, γ,γ-dimethylallyl pyrophosphate triammonium salt]",antagonistic activity on platelets stimulated by 2-MeSADP,washed platelets [2],Only FPP displayed a statistically significant effect
"CC(C)=CCCC(C)=CCCC(C)=CCOP(=O)(O)O.N.N [FMP, 3,7,11-trimethyl-2,6,10-dodecatrien-1-yl monophosphate ammonium salt]",antagonistic activity on platelets stimulated by 2-MeSADP,washed platelets [2],Only FPP displayed a statistically significant effect
"CC(C)=CCCC(C)=CCCC(C)=CCOP(=O)(O)OP(=O)(O)O.N.N.N [FPP, 3,7,11-Trimethyl-2,6,10-dodecatrien-1-yl pyrophosphate ammonium salt]",antagonistic activity on platelets stimulated by 2-MeSADP,washed platelets [2],statistically significant effect
same,effect on LPA-stimulated platelet aggregation,human platelets [3],no effect
same,IC50,P2Y12 receptor [1],65.8 µM
same,extent of inhibition of [3H]PSB-0413 binding,P2Y12 receptor [1],partial inhibition
same,maximal inhibition of [3H]PSB-0413 binding,P2Y12 receptor [1]; very high concentrations,30–40%
same,IC50,P2Y12 receptor [4],45 µM
same,effect of compound alone on [35S]GTPγS binding,P2Y12 receptor [4]; FPP 1 M alone (so in the source),"small, but significant, increase"
same,concentrations at which FPP independently stimulated [35S]GTPγS binding,P2Y12 receptor [4]; platelet membranes,below 6 μM
same,effect on TRAP-stimulated platelet aggregation,human platelets [5],unaffected
same,effect on LPA-stimulated platelet shape change,"human platelets [6]; 30 μM FPP, 10 μM LPA, p=0.017",potentiated
same,"platelet shape change, compound alone",human platelets [6]; FPP alone,unable to show an effect
same,effect on 2-MeSADP-stimulated platelet aggregation,human platelets [7],"clear, concentration-dependent inhibition"
same,inhibition at 10 µM,"human platelets [7]; Homo sapiens, Platelet, read-out: inhibition of 2-MeSADP-stimulated aggregation",40 ± 5%
same,effect on ADP-stimulated calcium signalling,washed platelets [8]; 5 μM ADP,no statistical significance
same,effect on thrombin-stimulated calcium signalling,washed platelets [8]; thrombin 0.5 U/ml,no statistical significance
same,effect on epinephrine-stimulated platelet aggregation,human platelets [9],unaffected
"CC(C)=CCC/C(C)=C/CC/C(C)=C/CC/C(C)=C/COP(=O)(O)OP(=O)(O)O.N.N.N [GGPP, all trans-3,7,11,15-tetra-methyl-2,6,10,14-hexadecatetraenyl pyrophosphate ammonium salt]",antagonistic activity on platelets stimulated by 2-MeSADP,washed platelets [2],Only FPP displayed a statistically significant effect
"CC(C)=CCC/C(C)=C/COP(=O)(O)OP(=O)(O)O.N.N.N [GPP, trans-3,7-dimethyl-2,6-octadienyl pyrophosphate ammonium salt]",antagonistic activity on platelets stimulated by 2-MeSADP,washed platelets [2],Only FPP displayed a statistically significant effect
"C=C(C)CCOP(=O)(O)OP(=O)(O)O.N.N.N [IPP, isopentenyl pyrophosphate triammonium salt]",antagonistic activity on platelets stimulated by 2-MeSADP,washed platelets [2],Only FPP displayed a statistically significant effect
"CCCCC/C=C\C/C=C\C/C=C\C/C=C\CCCC(=O)NCC(=O)O [NAG, N-arachidonoylglycine, reference compound]",effect on LPA-stimulated platelet aggregation,human platelets [3],No statistically significant inhibitory effect
same,effect on 2-MeSADP-stimulated platelet aggregation,human platelets [7],without effect
"Nc1c(S(=O)(=O)[O-])cc(Nc2ccc(Nc3ccccc3)c(S(=O)(=O)[O-])c2)c2c1C(=O)c1ccccc1C2=O.[Na+].[Na+] [PSB-0739, 1-amino-4-[4-phenylamino-sulfophenylamino]-9,10-dioxo-9,10-dihydroanthracene-2-sulfonic acid disodium salt]",extent of inhibition of [3H]PSB-0413 binding,P2Y12 receptor [1],complete inhibition
same,rank order of potency at labelled binding sites,P2Y12 receptor [1],"PSB-0739 ([21], [22]). >2-methylthio-ADP > ADP"
"CCCSc1nc(N[C@@H]2C[C@H]2c2ccc(F)c(F)c2)c2nnn([C@@H]3C[C@H](OCCO)[C@@H](O)[C@H]3O)c2n1 [ticagrelor, Ticagrelor, reference compound]",effect on 2-MeSADP dose response curve of [35S]GTPγS binding,P2Y12 receptor [4]; 60 nM ticagrelor,right-shifted the dose response curve
same,effect on FPP-stimulated [35S]GTPγS binding,P2Y12 receptor [4]; 10 μM ticagrelor,readily blocked

# — article PMC3479660 (Thrombosis and haemostasis, 2012)
